In ChEMBL document CHEMBL1926577, “Novel 1,3,4-heterodiazole analogues: synthesis and in-vitro antitumor activity” (2012):

Columns and labels:
Assay type in all cases: functional
MOLT-4 = test: Growth inhibition of human MOLT4 cells at 10 uM after 48 hrs by coulter counter method; settings: MOLT-4, 48 h, read-out: GI
Summary of the method: (§1)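 NCI 60-cell-line panel, single dose. Compound dissolved first in DMSO, then diluted in phosphate-buffered saline so that every final dilution held under 1% DMSO. Duplicate wells received cells at 6 × 10⁴ cells/ml. Controls held PBS/DMSO at the same dilution. Plates were incubated 48 h at 37 °C under 5% CO₂. Cells were then diluted 10-fold in saline and counted on a Coulter counter, with counts corrected for the dilution. Results are given as percent growth inhibition.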

KM12 = test: Growth inhibition of human KM12 cells at 10 uM after 48 hrs by coulter counter method; settings: KM12, 48 h, read-out: GI; summary of the method: as §1
SK-MEL-28 = test: Growth inhibition of human SK-MEL-28 cells at 10 uM after 48 hrs by coulter counter method; settings: SK-MEL-28, 48 h, read-out: GI; summary of the method: as §1
CAKI-1 = test: Growth inhibition of human Caki1 cells at 10 uM after 48 hrs by coulter counter method; settings: CAKI-1, 48 h, read-out: GI; summary of the method: as §1
HL-60(TB) = test: Growth inhibition of human HL-60(TB) cells at 10 uM after 48 hrs by coulter counter method; settings: HL-60, 48 h, read-out: GI
Summary of the method: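 Single-dose screen on the NCI 60-line panel (leukemia subpanel). Compound is dissolved in DMSO and diluted in PBS, with final DMSO below 1%. Duplicate wells hold 6 × 10⁴ cells/ml at 37 °C, 5% CO₂, for 48 h. Cells are counted by Coulter counter after 10-fold saline dilution. Read-out is percent growth versus PBS/DMSO controls, expressed as % growth inhibition.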

SK-MEL-2 = test: Growth inhibition of human SK-MEL-2 cells at 10 uM after 48 hrs by coulter counter method; settings: SK-MEL-2, 48 h, read-out: GI; summary of the method: as §1
ACHN = test: Growth inhibition of human ACHN cells at 10 uM after 48 hrs by coulter counter method; settings: read-out: GI; summary of the method: as §1
OVCAR-8 = test: Growth inhibition of human OVCAR8 cells at 10 uM after 48 hrs by coulter counter method; settings: OVCAR-8, 48 h, read-out: GI; summary of the method: as §1
IGROV-1 = test: Growth inhibition of human IGROV1 cells at 10 uM after 48 hrs by coulter counter method; settings: IGROV-1, 48 h, read-out: GI; summary of the method: as §1
UACC-62 = test: Growth inhibition of human UACC62 cells at 10 uM after 48 hrs by coulter counter method; settings: UACC-62, 48 h, read-out: GI; summary of the method: as §1
RPMI-8226 = test: Growth inhibition of human RPMI8226 cells at 10 uM after 48 hrs by coulter counter method; settings: RPMI-8226, 48 h, read-out: GI; summary of the method: as §1
A549 = test: Growth inhibition of human A549 cells at 10 uM after 48 hrs by coulter counter method; settings: A549, 48 h, read-out: GI; summary of the method: as §1
HCT-15 = test: Growth inhibition of human HCT15 cells at 10 uM after 48 hrs by coulter counter method; settings: HCT-15, 48 h, read-out: GI; summary of the method: as §1
EKVX = test: Growth inhibition of human EKVX cells at 10 uM after 48 hrs by coulter counter method; settings: read-out: GI; summary of the method: as §1
Malme-3M = test: Growth inhibition of human MALME-3M cells at 10 uM after 48 hrs by coulter counter method; settings: read-out: GI; summary of the method: as §1
NCI-H23 = test: Growth inhibition of human NCI-H23 cells at 10 uM after 48 hrs by coulter counter method; settings: NCI-H23, 48 h, read-out: GI; summary of the method: as §1
NCI-H226 = test: Growth inhibition of human NCI-H226 cells at 10 uM after 48 hrs by coulter counter method; settings: NCI-H226, 48 h, read-out: GI; summary of the method: as §1
SNB-19 = test: Growth inhibition of human SNB19 cells at 10 uM after 48 hrs by coulter counter method; settings: SNB-19, 48 h, read-out: GI; summary of the method: as §1
MDA-MB-468 = test: Growth inhibition of human MDA-MB-468 cells at 10 uM after 48 hrs by coulter counter method; settings: MDA-MB-468, 48 h, read-out: GI; summary of the method: as §1
SK-MEL-5 = test: Growth inhibition of human SK-MEL-5 cells at 10 uM after 48 hrs by coulter counter method; settings: SK-MEL-5, 48 h, read-out: GI; summary of the method: as §1
BT-549 = test: Growth inhibition of human BT549 cells at 10 uM after 48 hrs by coulter counter method; settings: BT-549, 48 h, read-out: GI; summary of the method: as §1
SF-295 = test: Growth inhibition of human SF295 cells at 10 uM after 48 hrs by coulter counter method; settings: SF-295, 48 h, read-out: GI; summary of the method: as §1
SR = test: Growth inhibition of human SR cells at 10 uM after 48 hrs by coulter counter method; settings: read-out: GI; summary of the method: as §1
786-0 = test: Growth inhibition of human 786-0 cells at 10 uM after 48 hrs by coulter counter method; settings: 786-0, 48 h, read-out: GI; summary of the method: as §1
HT-29 = test: Growth inhibition of human HT-29 cells at 10 uM after 48 hrs by coulter counter method; settings: HT-29, 48 h, read-out: GI; summary of the method: as §1
PC-3 = test: Growth inhibition of human PC3 cells at 10 uM after 48 hrs by coulter counter method; settings: PC-3, 48 h, read-out: GI; summary of the method: as §1
MDA-MB-435 = test: Growth inhibition of human MDA-MB-435 cells at 10 uM after 48 hrs by coulter counter method; settings: MDA-MB-435, 48 h, read-out: GI; summary of the method: as §1
SN12C = test: Growth inhibition of human SN12C cells at 10 uM after 48 hrs by coulter counter method; settings: read-out: GI; summary of the method: as §1
UACC-257 = test: Growth inhibition of human UACC257 cells at 10 uM after 48 hrs by coulter counter method; settings: UACC-257, 48 h, read-out: GI; summary of the method: as §1
CCRF-CEM = test: Growth inhibition of human CCRF-CEM cells at 10 uM after 48 hrs by coulter counter method; settings: read-out: GI; summary of the method: as §1
U-251 = test: Growth inhibition of human U251 cells at 10 uM after 48 hrs by coulter counter method; settings: U-251, 48 h, read-out: GI; summary of the method: as §1
NCI/ADR-RES = test: Growth inhibition of human NCI/ADR-RES cells at 10 uM after 48 hrs by coulter counter method; settings: read-out: GI; summary of the method: as §1
MCF7 = test: Growth inhibition of human MCF7 cells at 10 uM after 48 hrs by coulter counter method; settings: MCF7, 48 h, read-out: GI; summary of the method: as §1
UO-31 = test: Growth inhibition of human UO31 cells at 10 uM after 48 hrs by coulter counter method; settings: UO-31, 48 h, read-out: GI; summary of the method: as §1
TK-10 = test: Growth inhibition of human TK10 cells at 10 uM after 48 hrs by coulter counter method; settings: TK-10, 48 h, read-out: GI; summary of the method: as §1
M14 = test: Growth inhibition of human M14 cells at 10 uM after 48 hrs by coulter counter method; settings: M14, 48 h, read-out: GI; summary of the method: as §1
SNB-75 = test: Growth inhibition of human SNB75 cells at 10 uM after 48 hrs by coulter counter method; settings: SNB-75, 48 h, read-out: GI; summary of the method: as §1
NCI-H322M = test: Growth inhibition of human NCI-H322M cells at 10 uM after 48 hrs by coulter counter method; settings: read-out: GI; summary of the method: as §1
HCT-116 = test: Growth inhibition of human HCT116 cells at 10 uM after 48 hrs by coulter counter method; settings: HCT-116, 48 h, read-out: GI; summary of the method: as §1
LOX IMVI = test: Growth inhibition of human LOXIMVI cells at 10 uM after 48 hrs by coulter counter method; settings: read-out: GI; summary of the method: as §1
T47D = test: Growth inhibition of human T47D cells at 10 uM after 48 hrs by coulter counter method; settings: read-out: GI; summary of the method: as §1
SF-268 = test: Growth inhibition of human SF268 cells at 10 uM after 48 hrs by coulter counter method; settings: SF-268, 48 h, read-out: GI; summary of the method: as §1
K562 = test: Growth inhibition of human K562 cells at 10 uM after 48 hrs by coulter counter method; settings: K562, 48 h, read-out: GI; summary of the method: as §1
NCI-H522 = test: Growth inhibition of human NCI-H522 cells at 10 uM after 48 hrs by coulter counter method; settings: NCI-H522, 48 h, read-out: GI; summary of the method: as §1
A498 = test: Growth inhibition of human A498 cells at 10 uM after 48 hrs by coulter counter method; settings: A498, 48 h, read-out: GI; summary of the method: as §1

O=C(CCN1CCCCC1)Nc1nnc(-c2ccc(Cl)cc2)s1
inhibition of growth at 10 µM (MOLT-4): < 10% | inhibition of growth at 10 µM (KM12): < 10% | inhibition of growth at 10 µM (SK-MEL-28): < 10% | inhibition of growth at 10 µM (CAKI-1): 18.8% | inhibition of growth at 10 µM (HL-60(TB)): < 10% | inhibition of growth at 10 µM (SK-MEL-2): < 10% | inhibition of growth at 10 µM (ACHN): < 10% | inhibition of growth at 10 µM (OVCAR-8): < 10% | inhibition of growth at 10 µM (IGROV-1): < 10% | inhibition of growth at 10 µM (UACC-62): < 10% | inhibition of growth at 10 µM (RPMI-8226): < 10% | inhibition of growth at 10 µM (A549): < 10% | inhibition of growth at 10 µM (HCT-15): < 10% | inhibition of growth at 10 µM (EKVX): 20.4% | inhibition of growth at 10 µM (Malme-3M): 10.7% | inhibition of growth at 10 µM (NCI-H23): < 10% | inhibition of growth at 10 µM (NCI-H226): < 10% | inhibition of growth at 10 µM (SNB-19): < 10% | inhibition of growth at 10 µM (MDA-MB-468): < 10% | inhibition of growth at 10 µM (SK-MEL-5): 24.7% | inhibition of growth at 10 µM (BT-549): < 10% | inhibition of growth at 10 µM (SF-295): 11% | inhibition of growth at 10 µM (SR): 11.9% | inhibition of growth at 10 µM (786-0): < 10% | inhibition of growth at 10 µM (HT-29): < 10% | inhibition of growth at 10 µM (PC-3): < 10% | inhibition of growth at 10 µM (MDA-MB-435): < 10% | inhibition of growth at 10 µM (SN12C): < 10% | inhibition of growth at 10 µM (UACC-257): < 10% | inhibition of growth at 10 µM (CCRF-CEM): < 10% | inhibition of growth at 10 µM (U-251): 12% | inhibition of growth at 10 µM (NCI/ADR-RES): < 10% | inhibition of growth at 10 µM (MCF7): < 10% | inhibition of growth at 10 µM (UO-31): 28.6% | inhibition of growth at 10 µM (TK-10): < 10% | inhibition of growth at 10 µM (M14): < 10% | inhibition of growth at 10 µM (SNB-75): < 10% | inhibition of growth at 10 µM (NCI-H322M): < 10% | inhibition of growth at 10 µM (HCT-116): < 10% | inhibition of growth at 10 µM (LOX IMVI): < 10% | inhibition of growth at 10 µM (T47D): < 10% | inhibition of growth at 10 µM (SF-268): < 10% | inhibition of growth at 10 µM (K562): < 10% | inhibition of growth at 10 µM (NCI-H522): 19.5% | inhibition of growth at 10 µM (A498): 11.6%
